Screening results (PubChem BioAssay)
An excerpt weighted towards active compounds, which were near 1.9% of everything screened.
ADAM10 inh – human ADAM10 inhibitors, primary screen, biochemical, QFRET, HTS; Disintegrin and metalloproteinase domain-containing protein 10 (Homo sapiens), O14672; recombinant ADAM10, EDANS/DABCYL FRET peptide cleavage, 3 h; inhibition, % at 7 µM; 370,000 compounds, 0.62% hits; AID 720582, 2013;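 active = inhibition above a per-campaign cutoff equal to the mean of compounds falling between control-based bounds plus 3 SD, cut at about 20% in these data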;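 note: 0% = DMSO wells while the 100% control is not disclosed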
Target sequence (O14672 214-748 limits assumed): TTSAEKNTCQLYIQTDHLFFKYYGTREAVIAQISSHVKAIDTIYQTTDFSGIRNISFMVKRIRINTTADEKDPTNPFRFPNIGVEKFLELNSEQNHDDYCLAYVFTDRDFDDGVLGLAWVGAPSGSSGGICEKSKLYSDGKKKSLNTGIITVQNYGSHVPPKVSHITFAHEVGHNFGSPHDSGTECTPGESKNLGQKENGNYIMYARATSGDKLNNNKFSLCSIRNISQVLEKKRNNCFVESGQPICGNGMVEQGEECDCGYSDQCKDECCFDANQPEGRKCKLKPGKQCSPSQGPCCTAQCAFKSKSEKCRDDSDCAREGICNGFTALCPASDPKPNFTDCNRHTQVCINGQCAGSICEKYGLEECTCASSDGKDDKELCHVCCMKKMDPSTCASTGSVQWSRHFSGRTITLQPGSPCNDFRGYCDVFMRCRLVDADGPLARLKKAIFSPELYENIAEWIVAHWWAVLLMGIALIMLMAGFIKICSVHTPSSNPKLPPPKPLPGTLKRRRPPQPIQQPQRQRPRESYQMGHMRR
FAS-TE inh – FAS thioesterase domain inhibitors, primary screen, biochemical, fluorescence intensity, uHTS. inhibition, % at 15 µM. recombinant FAS-TE, OMFH fluorogenic substrate, fluorescence endpoint. Fatty acid synthase (Homo sapiens), P49327. AID 602261, 2012. 360,000 compounds, 0.67% hits;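 active = compounds whose normalised, plate-corrected inhibition of enzyme fluorescence in the single-dose primary screen is 50% or more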;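 note: 0% = DMSO with enzyme and 100% = substrate without enzyme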
SENP1 inh – human SENP1 catalytic domain inhibitors, primary screen, biochemical, FRET, uHTS | Sentrin-specific protease 1 (Homo sapiens), Q9P0U3 | recombinant SENP1 catalytic domain, CyPet-SUMO1-YPet FRET cleavage | inhibition, % at 10 µM | 360,000 compounds, 0.21% hits | AID 624204, 2012;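 active = inhibition at least 30% at 10 µM, raw YFP signal under a set limit, fluorescence ratio 0.5 to 1.5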;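 note: 0% = enzyme with DMSO and 100% = no enzyme wells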
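material = recombinant human SENP1 catalytic domain, His6-tagged | quantity = 20 pM enzyme | reagent = 25 nM SUMO1 FRET substrate | compound dosing = 10 µM single point, 0.5% DMSO | timing = 50 min enzyme reaction, room temperature, light-protected | detection = FRET, CFP and YFP emission | control set = no-enzyme low, enzyme-DMSO high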
ADAM17 inh – ADAM17 inhibitors, primary screen, biochemical, QFRET. recombinant ADAM17, EDANS/DABCYL FRET peptide cleavage. 370,000 compounds, 0.83% hits. inhibition, % at 6.95 µM. AID 720648, 2013. Disintegrin and metalloproteinase domain-containing protein 17 (Homo sapiens), P78536;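 active = inhibition above the mean of compounds lying between control limits plus 3 SD, set per campaign, cut at about 8.5% in these data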;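 note: 0% = DMSO-only wells as the low control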
ADAM10 counter – ADAM10 inhibitors, counter-screen for ADAM17 exosite inhibitor project, biochemical, FRET, human ADAM10; shares compounds with ADAM17 inh; recombinant ADAM10, EDANS/DABCYL FRET peptide cleavage, 3 h; inhibition, % at 6.95 µM; 2,900 compounds, 47% hits; AID 743256, 2014;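 active = mean inhibition over the triplicate runs exceeds the activity threshold set in the earlier primary screen, cut at about 20% in these data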;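 note: 0% = DMSO wells and 100% = marimastat wells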
ADAM17 confirm – ADAM17 inhibitors, hit retest, confirmation, biochemical, QFRET peptide cleavage; shares compounds with ADAM17 inh; recombinant ADAM17, EDANS/DABCYL QFRET peptide cleavage; inhibition, % at 6.95 µM; 2,900 compounds, 65% hits; AID 743257, 2014;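 active = mean inhibition across replicates above the hit cutoff set in the primary screen, cut at about 8.5% in these data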;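 note: 0% = DMSO wells and 100% = marimastat wells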
* = called active by the depositor; i = inactive; . = no result shown.

SMILES	ADAM10 inh	FAS-TE inh	SENP1 inh	ADAM17 inh	ADAM10 counter	ADAM17 confirm
Cc1c[nH]c2cccc(-c3cc4ccccc4o3)c12	i	.	.	-263.0	.	.
CC(=O)c1ccc(NC(=O)COC(=O)CCN2C(=O)c3cccc([N+](=O)[O-])c3C2=O)cc1	-0.2	-1.3	-0.3	-0.6	.	.
COc1cccc(CNC(=O)CSCc2cnn(-c3ccccc3)c2-n2cccc2)c1	18.4	11.6	1.2	13.9*	-0.1	4.4
CN(C(=O)c1ccc2c(c1)OCCO2)c1c(N)n(Cc2ccccc2)c(=O)[nH]c1=O	-1.6	-3.6	-5.3	-1.0	.	.
CC(C)N(c1ccccc1)c1ccc(NC(=O)COC(=O)CCN2C(=O)c3cccc([N+](=O)[O-])c3C2=O)cc1	10.9	32.4	-8.4	8.7*	24.9*	14.5*
N#Cc1c(NC(=O)CSc2ncccn2)oc(-c2ccccc2)c1-c1ccccc1	-0.3	13.8	-7.8	1.8	.	.
Nc1ccc(C(=O)N/N=C/c2cccc(Oc3ccccc3)c2)cc1	-4.5	3.8	1.4	2.3	.	.
c1ccc(-c2nnc(-c3c[nH]c4ccccc34)nc2-c2ccccc2)cc1	15.9	17.2	4.3	8.7*	14.4	8.8*
Cc1ccc(NC(=O)COC(=O)Cc2c[nH]c3ccccc23)cc1C	11.9	18.2	2.6	14.0*	1.8	4.6
Cc1[nH]c2ccccc2c1C(=O)CSC(=S)N(C)C1CCCCC1	-5.5	-7.1	1.4	-1.9	.	.
CCOC(=O)c1c(C)[nH]c(C)c1C(=O)CSc1nc2ccccc2c(=O)n1-c1ccc(Cl)cc1	15.0	36.7	1.3	10.6*	28.3*	19.2*
CCn1nc(C)c(/C=N/NC(=S)Nc2ccc(Cl)cc2Cl)c1C	16.6	0.1	2.9	8.7*	9.1	3.4
COc1ccc(S(=O)(=O)Nc2ccc3c(c2)CC(=O)N([C@@H](C)CO)C[C@H](C)[C@@H](CN(C)S(=O)(=O)c2ccc(F)cc2)O3)cc1	14.4	8.7	-0.2	10.4*	7.6	2.6
COC(=O)[C@]1(Cc2ccccc2)N[C@H](c2ccc(-c3cc(C(C)=O)cs3)cc2)[C@@H]2C(=O)N(C)C(=O)[C@@H]21	-62.8	26.3	1.6	-15.8	.	.
O=C(CC1CCCC1)N1CC[C@H]2[C@H](CCCN2Cc2ccc(F)cc2)C1	2.3	.	.	-1.7	.	.
COc1cc(C(O)c2nc(-c3ccc(F)cc3OC)cs2)ccc1F (configuration not stated)	2.5	19.4	2.0	12.3*	26.2*	14.2*
COC(=O)c1ccc(CN2C(=O)C(C)N(C(=O)c3c(F)cccc3F)c3ccccc32)cc1 (configuration not stated)	3.4	16.2	1.3	11.3*	19.0	15.2*
O=S(=O)(NCc1cccs1)c1ccc(Br)cc1	2.3	1.6	-1.2	2.2	.	.
Cc1ccc(C(=O)N/C(=C\c2ccc([N+](=O)[O-])cc2)C(=O)NCCc2ccccc2)cc1	3.2	33.6	0.2	-2.9	.	.
COC(=O)c1cc2oc(C)cc2n1CC(=O)Nc1cc(C)cc(C)c1	8.5	-0.2	-1.8	9.6*	-17.0	-6.1
N#CCCN(C(=O)COC(=O)c1cccc(S(=O)(=O)Nc2ccc([N+](=O)[O-])cc2)c1)c1ccccc1	14.0	0.0	-5.3	9.2*	5.6	8.2
C[C@H]1CN([C@@H](C)CO)C(=O)Cc2cc(NC(=O)C3CC3)ccc2O[C@H]1CN(C)Cc1ccc(Oc2ccccc2)cc1	19.4	5.8	-0.3	9.3*	28.8*	18.8*
CC(C)C(=O)N[C@H]1[C@H](O)CCC[C@@]12C(=O)N(Cc1ccccc1)c1ccccc12	-2.0	.	.	3.5	.	.
COC(=O)[C@H](CC(C)C)NCc1cccc(CN[C@@H](CC(C)C)C(=O)OC)c1	6.8	2.5	2.3	8.9*	7.3	3.5
